Measurements from different studies.
Lines come from different studies, so protocols differ.
Target: Homeodomain-interacting protein kinase 4 (HIPK4, Homo sapiens, UniProt Q8NE63)
Effect on: enzyme activity
Mode: inhibitor
Sequence (Q8NE63 1-616, as in one of the studies): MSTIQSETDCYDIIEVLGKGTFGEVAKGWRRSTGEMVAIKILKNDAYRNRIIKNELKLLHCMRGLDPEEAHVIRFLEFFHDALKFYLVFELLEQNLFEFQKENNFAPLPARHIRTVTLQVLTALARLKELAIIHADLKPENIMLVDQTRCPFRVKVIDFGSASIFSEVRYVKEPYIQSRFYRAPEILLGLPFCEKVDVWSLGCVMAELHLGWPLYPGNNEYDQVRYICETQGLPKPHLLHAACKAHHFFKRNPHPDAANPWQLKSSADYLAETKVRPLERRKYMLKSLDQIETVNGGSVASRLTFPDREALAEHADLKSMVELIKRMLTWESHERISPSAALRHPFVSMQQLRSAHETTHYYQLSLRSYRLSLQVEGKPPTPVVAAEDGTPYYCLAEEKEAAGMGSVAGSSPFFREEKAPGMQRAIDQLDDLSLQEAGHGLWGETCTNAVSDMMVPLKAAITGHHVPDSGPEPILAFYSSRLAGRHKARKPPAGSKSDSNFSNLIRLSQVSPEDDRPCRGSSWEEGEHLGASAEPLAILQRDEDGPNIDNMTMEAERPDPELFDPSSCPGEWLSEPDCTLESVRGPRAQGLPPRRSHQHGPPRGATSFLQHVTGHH

Compound | test | setting | remaining activity [%]
COc1cc(Cl)c(C(=O)N[C@@H](CN[C@H]2CC[C@@H](N)CC2)Cc2ccc(C#N)cc2)cc1-c1ccc(CN[C@H](C)c2ccc(C)cc2)o1 |  | 1 µM | 90
Cc1sc(C(=O)NC2COC2)cc1-n1cc(NC(=O)Nc2c(F)cccc2Cl)cn1 |  | 10 µM | 98.4
O=C(O)c1ccc2c(c1)nc(NCCc1ccccc1)c1ncncc12 | radiometric | 1 µM | 29
CC(C)(C)c1nc2c(s1)c1nc(N)ncc1c1ccc(NS(=O)(=O)c3c(F)cccc3F)c(F)c12 | radiometric | 1 µM | 82
O=C(O)c1ccc2c(c1)nc(NCc1ccccc1)c1ncncc12 | radiometric | 1 µM | 63
O=C(Nc1cnn(-c2csc(C(=O)NC3COC3)c2)c1)Nc1ccccc1Cl |  | 5 µM | 100
CC(C)(C)c1nc(-c2cccc(NS(=O)(=O)c3c(F)cccc3F)c2F)c(-c2ccnc(N)n2)s1 | radiometric | 1 µM | 37
O=C(O)c1ccc2c(c1)nc(Nc1ccccc1)c1ccncc12 | radiometric | 1 µM | -2
Cc1ccc(C(=O)Nc2ccc(CN3CCN(C)CC3)c(C(F)(F)F)c2)cc1C#Cc1cnc2cccnn12 |  | 23.5 nM | 71
CC(C)(O)[C@H]1CC[C@H](Nc2ccc3ncc(-c4cccc(C(F)(F)F)c4)n3n2)CC1 |  | 1 µM | 23.6
